CHOP inh: blocks CHOP induction under ER stress; CHO-K1 CHOP-promoter luciferase, tunicamycin-induced, 15-18 h; inhibition, % at 10 µM; 3.8% of 220,000 active; AID 2732;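 active = compounds that reduced the stress-induced luciferase reporter signal by more than about 70% of percent inhibition, limit read from the data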;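 note: 0% = tunicamycin plus vehicle and 100% = wells without tunicamycin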
TMEM16A inh: inhibitors of mouse TMEM16A calcium-activated chloride channel | Q8BHY3 | HEK293 TMEM16A/YFP iodide influx fluorescence, ionomycin | normalized B-score (activity score, 25-100; higher = stronger inhibition) at 10 µM | 1.2% of 310,000 active | AID 588511;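 active = ratio plate-corrected score three or more library SD toward inhibition, starting fluorescence score within five deviations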;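 note: score derived from kinetic fluorescence span divided by baseline fluorescence per well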
Hep lipid drop: modulators of hepatic lipid droplet formation; AML12 mouse hepatocytes, oleate lipid droplets, BODIPY imaging; inhibition, % at 6.5 µM; 0.4% of 240,000 active; AID 1656;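 active = lipid droplet intensity inhibited by at least 50%, with more than 500 cells counted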
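Material – AML12 mouse liver cells · Also added – oleate loading, 100 µM · Compound dosing – 6.5 µM single-point dosing · Times – overnight treatment with compound plus oleate · Measured by – fluorescence imaging, 20x objective, two fields per well · Read-out – percent inhibition of filter-corrected integrated lipid droplet intensity per well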
UPR XBP1 act: adaptive UPR (XBP1) activation. CHO-XBP1 luciferase reporter, IRE1-XBP1 UPR activation, luminescence; percent of tunicamycin response, DMSO as zero. activation, % at 20 µM. 0.33% of 330,000 active. AID 463104;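 active = versus positive control, 20 µM dose yields 30% or more activation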;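 note: 100% = tunicamycin at 10 µg/mL and 0% = DMSO only wells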
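Test system: CHO-XBP1 luciferase reporter cells | Buffer or medium: Serum-containing F12 medium, 10% FBS | Schedule: 6 h compound exposure at 37 °C, 5% CO2 | Detection: Steady-Glo luciferase glow luminescence, 10 min after reagent addition | Read-out basis: Activation, % of tunicamycin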
UPR CHOP act: apoptotic UPR (CHOP) activation. CHO-CHOP luciferase reporter, luminescence; percent of tunicamycin response over DMSO baseline. activation, % at 10 µM. 0.34% of 330,000 active;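 active = at 10 µM dose, activation of 40% or more, normalized to positive control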;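 note: 100% = tunicamycin at 10 µg/mL and 0% = DMSO alone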
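Test system: CHO-CHOP cells, stable luciferase reporter of PERK-eIF2a-CHOP signalling | Quantity: 500 CHO-CHOP cells per well | Buffer or medium: F12 plus 10% serum | Compound dosing: 10 µM single point, 0.5% DMSO | Schedule: 6 h compound treatment, 37 °C | Signal: Luciferase luminescence | Control set: Tunicamycin high control, DMSO low control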
TMEM16A act: activators or potentiators of mouse TMEM16A chloride channel; Q8BHY3; HEK293 TMEM16A/YFP-H148Q/I152L, iodide quench fluorescence; stronger effect = lower value; B-score at 10 µM; 0.3% of 340,000 active; AID 623877;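 active = fluorescence-ratio B-score plate-corrected deviation score at least 3 library SD below zero, with starting fluorescence score within 5 deviations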;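 note: channel opened by trigger with iodide after compound preincubation; score built on the fluorescence ratio of max minus min over baseline; more negative score means more quench and so TMEM16A activation or potentiation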
Numbers without * were called inactive; i = inactive; x = not tested or not shown. An excerpt weighted towards active compounds, which were near 4.2% of everything screened.

SMILES	CHOP inh	TMEM16A inh	Hep lipid drop	UPR XBP1 act	UPR CHOP act	TMEM16A act
COc1ccc(C)cc1NC(=O)CN1CCN(CC(=O)Nc2ccccc2F)CC1	79*	i	6	-6	0	i
Cc1cccnc1NC(=S)NC(=O)c1cccs1	1	25*	x	3	6	i
O=[N+]([O-])c1cccc(N/N=C/c2cc([N+](=O)[O-])ccc2O)c1	95*	i	-3	1	1	i
COc1ccccc1N1CCN(c2ncc(C(=O)N3CCN(c4cccc(Cl)c4)CC3)c3ccccc23)CC1	86*	i	-11	-1	8	i
Cc1ccc2c(c1)CCCN2S(=O)(=O)c1cccc(C(=O)Nc2ccccc2C(=O)O)c1	x	100*	1	-2	-1	i
CC(NC(=O)COc1ccccc1-c1ccccc1)c1ccccc1 (stereo not given)	77*	i	-4	-1	-2	i
O=C(c1ccc2c(c1)OCO2)N1CCN(c2ccccc2)CC1	20	i	x	-1	0	i
COc1ccc(-n2nc(C(=O)NCC(=O)NCCC3=CCCCC3)c3ccccc3c2=O)cc1	x	i	-21	-4	3	i
O=c1oc(-c2ccccc2)cc(Cl)c1Cl	x	i	24	2	58*	i
CC(C)N1CC2=C(OC(N)=C(C#N)C2c2cccnc2)/C(=C/c2cccnc2)C1 (stereo not given)	-19	i	x	-1	2	i
c1csc(-c2csc(-c3cccs3)n2)c1	77*	i	x	4	5	i
O=C(COC(=O)Cc1c(F)cccc1Cl)NC(=O)c1ccccc1	x	i	2	-3	3	i
O=C(c1ccc(Cl)cc1)N1CCC(O)(CSc2ccc(Cl)cc2)CC1	72*	i	x	0	-3	i
CCN(CC(=O)Nc1ccc(N2CCOCC2)cc1)C(=O)Cc1ccccc1	x	x	x	0	1	-32*
CCOc1ccc(S(=O)(=O)NCCC(=O)N2CCN(c3ccccc3O)CC2)cc1	x	i	x	-1	0	i
COc1ccc(N2C(=O)C(Cl)=C(N3CCN(Cc4ccccc4)CC3)C2=O)cc1	78*	x	18	x	x	i
O=C1c2ccccc2C(=O)N1CCc1ccccn1	-10	i	14	2	3	i
NC(=O)c1cc2ccncc2c2ccccc12	58	i	-6	-4	-3	i
COc1ccc(OC)c2sc(NC(=O)C3CC3)nc12	-6	i	x	-1	0	i
O=C(CCc1ccccc1)Nc1cccc(NC(=O)CCc2ccccc2)c1	72*	i	-4	-1	2	i
Cc1cc(Cl)ccc1OC(C)C(=O)Nc1ccc(C(=O)Nc2ccccc2C(=O)O)cc1 (stereo not given)	x	100*	7	-5	1	i
COc1cc2sc(-c3ccccc3OC)c(-c3ccc(OCCN4CCCCC4)cc3)c2cc1OC	x	x	x	24	7	i
O=[N+]([O-])c1ccc(N2CCN(c3cccc(Cl)c3)CC2)cn1	x	i	-5	1	2	i
O=[N+]([O-])c1ccc(O)c(-c2cc(C(F)(F)F)nc(-c3ccccc3)n2)c1	x	100*	-23	0	33	i
CCOC(=O)CSc1nc2c(sc(=S)n2-c2ccccc2OC)c(=O)n1Cc1ccco1	14	i	x	0	0	i
SMILES	CHOP inh	TMEM16A inh	Hep lipid drop	UPR XBP1 act	UPR CHOP act	TMEM16A act
N#CCNC1CC(=O)N(c2ccccc2)C1=O (stereo not given)	x	i	5	-5	1	i
CC(C)CN(CC(C)C)C(=O)Nc1ccccc1F	6	i	7	-2	-1	i
COC(=O)c1ccc(Cl)c(NC(=O)NC23CC4CC(CC(C4)C2)C3)c1	43	i	9	1	-1	i
O=[N+]([O-])c1ccc2nc(SCc3ccccc3Cl)sc2c1	51	i	x	2	1	i
CCC(=O)Nc1ccc(C(=O)CSc2nc3ccc(C)cc3[nH]2)cc1	11	i	-11	x	x	i
C[C@H](Cc1ccc(O)c(O)c1)[C@@H](C)Cc1ccc(O)c(O)c1	-7	x	x	x	x	x

Screening data as filed in PubChem.
